Source: PubChem (The Scripps Research Institute Molecular Screening Center)
Only some compounds are listed: those with a hit (about 3.2% of all), similar ones and a draw of the others.
LEDGF integ inh: blocks HIV-1 LEDGF/p75-dependent DNA integration. TR-FRET IN-LEDGF/p75 DNA integration, Eu/Cy5. inhibition, % at 3.7 µM. actives 0.64% (n = 370,000);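 active = inhibition above the screen-wide mean plus 3 SD, cut at about 13% in these data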;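 also: signal is the Cy5 over europium emission ratio at 671 and 618 nm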
rCAG binder: molecules binding r(CAG) RNA repeats; r(CAG) RNA repeat, TO-PRO-1 dye displacement fluorescence; inhibition, % at 3 µM; actives 1.3% (n = 370,000);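 active = inhibition above the plate cutoff, the mean of all test compounds on that plate plus 3 SD, cut at about 35% in these data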;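 also: higher means more dye released from RNA so lower well fluorescence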
DAGLB inh: blocks human DAGLB lipase activity | Q8NCG7 | HEK293T DAGLB membrane lysate, EnzChek fluorogenic substrate | inhibition, % at 5.17 µM | actives 0.059% (n = 340,000); in the data active = inhibition above about 34%
HTRA1 inhibitor: blocks human HTRA1 serine peptidase | Q92743 | actives 0.5% (n = 340,000) | inhibition, % at 5.96 µM | recombinant HTRA1, FP-rhodamine activity-based probe, fluorescence polarization; in the data active = inhibition above about 36%
Target sequence (Q92743 whole entry, looked up): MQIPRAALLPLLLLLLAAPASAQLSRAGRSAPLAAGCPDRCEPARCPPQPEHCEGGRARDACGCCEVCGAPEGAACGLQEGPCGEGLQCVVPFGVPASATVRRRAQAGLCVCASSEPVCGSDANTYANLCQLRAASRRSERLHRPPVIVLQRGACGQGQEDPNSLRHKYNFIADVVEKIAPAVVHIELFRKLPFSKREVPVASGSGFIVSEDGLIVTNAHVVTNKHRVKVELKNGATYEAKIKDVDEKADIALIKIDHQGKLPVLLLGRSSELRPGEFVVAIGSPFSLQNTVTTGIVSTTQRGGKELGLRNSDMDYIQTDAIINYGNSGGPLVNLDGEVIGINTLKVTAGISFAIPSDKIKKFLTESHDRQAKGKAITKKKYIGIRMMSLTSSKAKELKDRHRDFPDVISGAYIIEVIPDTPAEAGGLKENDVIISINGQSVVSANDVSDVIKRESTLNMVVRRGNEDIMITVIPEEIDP
mABHD4 FP: inhibits mouse alpha/beta hydrolase domain 4; actives 0.54% (n = 370,000); inhibition, % at 8.92 µM; purified mABHD4, FP-Rh probe fluorescence polarization; Q8VD66; AID 720543;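 active = inhibition exceeding the mean over every tested compound plus 3 SD, cut at about 30% in these data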
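Assay system: mABHD4 protein; medium: HEPES pH 7.0, NaCl, Pluronic buffer; dosing: 8.92 µM, single dose; schedule: 45 min + 60 min at 25 °C; signal: FP readout, ex 525 nm / em 598 nm; read-out: normalized percent inhibition of probe labeling; repeats: single replicate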
PRMT1 inh: blocks human protein arginine methyltransferase 1 | Q99873 | recombinant PRMT1, activity-based probe fluorescence polarization | inhibition, % at 2.79 µM | actives 1.3% (n = 370,000) | AID 652257;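 active = inhibition above about 21% made by adding two undisclosed values, limit read from the data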
HTRA1 inh conf: HTRA1 (human) inhibition, confirmation. shares compounds with HTRA1 inhibitor. recombinant HTRA1, FP-rhodamine activity-based probe, fluorescence polarization. inhibition, % at 5.96 µM. actives 66% (n = 1,600). AID 540248;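 active = mean inhibition over three repeats above a set limit taken from the earlier primary screen, cut at about 37% in these data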;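 also: inhibitors block probe binding so polarization drops and inhibition rises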
rCAG bind conf: r(CAG) RNA repeat binding, confirmation. TO-PRO-1 dye displacement fluorescence. actives 70% (n = 4,300). shares compounds with rCAG binder. inhibition, % at 3 µM;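 active = inhibition above a per-plate cutoff, the mean inhibition of sample wells plus 3 SD, cut at about 35% in these data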;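 also: loss of TO-PRO-1 fluorescence as compound displaces dye from 1x1 AA loop RNA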
dCAG dye counter: counter-screen for rCAG RNA binders: DNA CAG dye complex inhibitors | shares compounds with rCAG binder | actives 94% (n = 4,300) | d(CAG) DNA oligo TO-PRO-1 dye displacement, fluorescence | inhibition, % at 3 µM | AID 652068;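 active = inhibition above its plate's cutoff, the mean test-well inhibition plus 3 SD, cut at about 4.8% in these data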;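 also: hits displace the dye from DNA and so lower well fluorescence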
DNA CAG DR: counter-screen for rCAG binders: inhibitors of DNA CAG TO-PRO-1 complex; shares compounds with rCAG binder; actives 20% (n = 250); IC50, µM; DNA CAG/GTC duplex TO-PRO-1 dye displacement fluorescence; in the data active = IC50 below about 10 µM
PRMT1 inh conf: PRMT1 (human) inhibition, FP confirmation; recombinant His-PRMT1, activity-based probe fluorescence polarization; inhibition, % at 2.79 µM; AID 687036; actives 42% (n = 3,300); shares compounds with PRMT1 inh;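 active = mean inhibition across replicates above the hit cutoff derived for the earlier primary screen, cut at about 22% in these data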
mABHD4 conf: ABHD4 (mouse) inhibition, FP confirmation; purified mABHD4, FP-Rh probe fluorescence polarization; actives 55% (n = 1,800); inhibition, % at 8.92 µM; shares compounds with mABHD4 FP;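 active = mean inhibition across replicates above the hit cutoff set in the primary screen, cut at about 30% in these data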
IN multimer act: activates HIV-1 integrase multimerization in LEDGF counter-screen; shares compounds with LEDGF integ inh; TR-FRET HIV-1 integrase multimerization, biochemical; activation, % at 7.7 µM; actives 17% (n = 2,000); in the data active = activation above about 8.9%
TR-FRET interf: counter-screen for LEDGF/p75 integration inhibitors: TR-FRET optical interference. AID 1053135. inhibition, % at 7.7 µM. shares compounds with LEDGF integ inh. TR-FRET optical interference counterscreen, HIV-1 IN multimerization. 2,000 tested, under 10 active;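 active = inhibition above the mean over all tested compounds plus 3 SD, which no compound reached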
IN-LEDGF confirm: LEDGF/p75-dependent HIV-1 integration inhibition, confirmation | shares compounds with LEDGF integ inh | TR-FRET LEDGF/p75-dependent HIV-1 integration, biochemical | inhibition, % at 3.7 µM | actives 36% (n = 2,000); in the data active = inhibition above about 14%
A number is an active result; i = inactive; nt = not tested or not shown.

SMILES	LEDGF integ inh	rCAG binder	DAGLB inh	HTRA1 inhibitor	mABHD4 FP	PRMT1 inh	HTRA1 inh conf	mABHD4 conf	IN multimer act	TR-FRET interf	IN-LEDGF confirm	others
CC(C)NC(=O)c1c(O)c2cccc3c2n(c1=O)CCC3	i	i	i	i	i	i	nt	nt	nt	nt	nt
CC(C)N=c1cc2n(-c3ccc(Cl)cc3)c3ccccc3nc-2cc1Nc1ccc(Cl)cc1	i	i	i	69.5	60.7	i	51.2	78.2	nt	nt	nt
COc1ccc(OCC(=O)Nn2c(-c3ccc(OC)cc3)nc3ccccc3c2=O)cc1	i	i	i	i	i	i	nt	nt	nt	nt	nt
COc1c2occc2c(OC)c2c(=O)cc(C)oc12	i	i	i	i	i	i	nt	nt	nt	nt	nt
CC(=O)C1C(=O)c2c(cccc2[N+](=O)[O-])C1=Nc1ccc(S(N)(=O)=O)cc1 (stereo unspecified)	i	37.7	i	39.1	38.3	i	i	33.6	nt	nt	nt	rCAG bind conf=i;dCAG dye counter=13.4
O=S(=O)(O)c1cc(O)c(N=Nc2ccc(O)cc2O)c2ccccc12	32	65	i	78	i	44	54	nt	95	i	40	rCAG bind conf=94;dCAG dye counter=67;PRMT1 inh conf=43
Cc1cc2nc3ccc(N(C)C)cc3nc2cc1N	31	i	i	66	57	70	60	i	15	i	72
CC(C)(C)OC(=O)N1CCC[C@H]1c1nnc(SC/C=C/c2ccccc2)o1	i	i	i	i	i	i	nt	nt	nt	nt	nt
CCCOC(=O)c1c(N)sc2c1CCC2	i	i	i	i	i	i	nt	nt	nt	nt	nt
CCCCOC(=O)Nc1ccc(S(=O)(=O)Nc2nc(C)cc(C)n2)cc1	i	i	i	i	i	i	nt	nt	nt	nt	nt
O=C1OCCN1N1CCOC1=O	i	i	i	i	i	i	nt	nt	nt	nt	nt
CC1=CC(C)(C)Nc2ccc(Cc3ccc4c(c3)C(C)=CC(C)(C)N4)cc21	i	i	i	50.6	31.2	i	36.7	32.9	nt	nt	nt
CCOC(=O)c1c(C)[nH]c(C)c1S(=O)(=O)N(C)CC(=O)Nc1cccc(F)c1	i	i	i	i	i	i	nt	nt	nt	nt	nt
O=C(CCCN1CCOCC1)c1ccc2c(c1)OCCO2	i	i	i	i	i	i	nt	nt	nt	nt	nt
CC(=O)Nc1cc(-c2ccccc2N(C)C)cn2c(-c3ccccc3)cnc12	i	i	nt	nt	i	i	nt	nt	nt	nt	nt
Cc1ccc2c(c1)c(=O)c1c3n2CCN(C(=O)CCl)C3CC1 (stereo unspecified)	14	i	i	48	i	i	i	nt	15	i	49
NNc1ccc([N+](=O)[O-])c2[nH][nH]c(=O)c12	19	42	i	52	54	40	49	nt	35	i	44
Nc1ncnc(N)c1N=Nc1ccccc1	i	i	i	i	i	i	nt	nt	nt	nt	nt
COc1ccc(CNC(=O)C2CCN(S(=O)(=O)N3CCCC3)CC2)cc1	i	i	i	i	i	i	nt	nt	nt	nt	nt
O=S(=O)(c1ccc2nc(-c3ccco3)c(-c3ccco3)nc2c1)N1CCOCC1	67	69	i	41	56	52	i	i	i	i	45	PRMT1 inh conf=69
O=[N+]([O-])c1cccc(N/N=C/c2cccc(O)c2O)c1	i	i	i	59.7	36.5	i	73.9	34.1	nt	nt	nt
O=C(OCC(=O)N1CCOCC1)C(c1ccccc1)c1ccccc1	i	i	i	i	i	i	nt	nt	nt	nt	nt
NC(=S)N/N=C/c1c(O)c(Br)cc2oc3c(c12)CCCC3	i	i	i	53	i	i	48	nt	nt	nt	nt
CCC(C)[C@H]1CNC(=O)C(=O)N1CC(C)(C)C (stereo partly specified)	i	i	nt	nt	i	i	nt	nt	nt	nt	nt
CCOC(=O)C(C(C)=O)c1c(Br)c(O)c(O)c2c(C(=O)c3ccc(C)cc3)coc12 (stereo unspecified)	26	i	i	69	32	40	78	38	i	i	14	PRMT1 inh conf=i
SMILES	LEDGF integ inh	rCAG binder	DAGLB inh	HTRA1 inhibitor	mABHD4 FP	PRMT1 inh	HTRA1 inh conf	mABHD4 conf	IN multimer act	TR-FRET interf	IN-LEDGF confirm	others
c1ccc(C(c2ccccc2)N2CCN(Cc3nnnn3C3CCCC3)CC2)cc1	i	i	i	i	i	i	nt	nt	nt	nt	nt
Cc1cccc(N/N=C/c2ccc(O)c(O)c2O)c1	70.0	43.1	i	59.2	35.6	32.9	62.2	34.6	9.1	i	28.7	rCAG bind conf=43.4;dCAG dye counter=15.6
O=C1C=CC(=O)c2c(O)c(CO)c(CO)c(O)c21	77	83	i	46	62	50	57	nt	32	i	80	rCAG bind conf=86;dCAG dye counter=68
COc1ccc(-c2nnc(SCC(=O)NC3CC3)o2)c(OC)c1	i	i	i	i	i	i	nt	nt	nt	nt	nt
CC1(C)C(=O)C2(CCCC2)C(=O)OC1c1ccco1 (stereo unspecified)	i	i	i	i	i	i	nt	nt	nt	nt	nt
Cc1ccc(C)c(N=Cc2cc3c(cc2[N+](=O)[O-])OCO3)c1	40	i	i	48	50	22	i	45	i	i	i
O=C(N/N=C/c1cccnc1)c1cc(O)c(O)c(O)c1	38	i	i	45	i	i	i	nt	35	i	20
COc1ccccc1N1C(=O)CC(Nc2ccc(N3CCOCC3)cc2)C1=O (stereo unspecified)	15	i	i	44	46	22	i	i	i	i	i
Oc1ccc(/C=N/N(c2ccccc2)c2ccccc2)cc1O	i	i	i	56.6	41.8	i	97.4	i	nt	nt	nt
COc1cc(C(=O)Oc2cccc(Nc3ncnc4ccccc34)c2)cc(OC)c1OC	i	i	i	i	i	i	nt	nt	nt	nt	nt
CCN(CC)c1ccc(N=Cc2ccc([N+](=O)[O-])o2)cc1	41	i	i	64	45	41	41	i	i	i	18
Cc1ccc(S(=O)(=O)C2CS(=O)(=O)CC2O)cc1 (stereo unspecified)	i	i	i	i	i	i	nt	nt	nt	nt	nt
O=C(NCCO)/C(=C/c1ccc2c(c1)OCO2)NC(=O)c1ccc(Br)cc1	i	i	i	i	i	i	nt	nt	nt	nt	nt
